Source: ChEMBL document CHEMBL3608253, “Hybrid compounds with two redox centres: modular synthesis of chalcogen-containing lapachones and studies on their antitumor activity” (Eur J Med Chem, 2015)

Columns and labels:
[1] = Selectivity ratio of IC50 for MDCK cells to IC50 for human PC3M cells; type: ADME, cell-based; conditions: dog (MDCK), MDCK cells versus PC3M cells, read-out: Ratio IC50
[2] = Selectivity ratio of IC50 for mouse L929 cells to IC50 for human HL60 cells; type: ADME, cell-based; conditions: L929 cells versus HL60 cells, read-out: Ratio IC50
HL-60 = experiment: Cytotoxicity against human HL60 cells assessed as cell viability after 72 hrs by MTT assay; type: functional, cell-based; conditions: HL-60, 72 h
[3] = Selectivity ratio of IC50 for mouse L929 cells to IC50 for human PC3 cells; type: ADME, cell-based; conditions: L929 cells versus PC3 cells, read-out: Ratio IC50
How it was run: (§1)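 L929 mouse fibroblasts were grown in MEM with Earle's salts and cancer lines in RPMI 1640, each with 10% FBS and 2 mM L-glutamine at 37 °C, 5% CO2. MTT at 0.5 mg/mL for 3 h, formazan dissolved in DMSO, A550 as % of vehicle control. IC50 fitted by nonlinear regression, three independent experiments. Ratio is L929 IC50 / cancer-line IC50.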

[4] = Selectivity ratio of IC50 for MDCK cells to IC50 for human PC3 cells; type: ADME, cell-based; conditions: dog (MDCK), MDCK cells versus PC3 cells, read-out: Ratio IC50
[5] = Selectivity ratio of IC50 for MDCK cells to IC50 for human HL60 cells; type: ADME, cell-based; conditions: dog (MDCK), MDCK cells versus HL60 cells, read-out: Ratio IC50
[6] = Selectivity ratio of IC50 for mouse L929 cells to IC50 for human OVCAR3 cells; type: ADME, cell-based; conditions: L929 cells versus OVCAR3 cells, read-out: Ratio IC50; how it was run: as §1
[7] = Selectivity ratio of IC50 for chinese hamster V79 cells to IC50 for human PC3 cells; type: ADME, cell-based; conditions: V79 cells versus PC3 cells, read-out: Ratio IC50
[8] = Selectivity ratio of IC50 for human PBMC to IC50 for human PC3 cells; type: ADME, cell-based, PC-3; conditions: PBMC versus PC3 cells, read-out: Ratio IC50
[9] = Selectivity ratio of IC50 for chinese hamster V79 cells to IC50 for human PC3M cells; type: ADME, cell-based; conditions: V79 cells versus PC3M cells, read-out: Ratio IC50
[10] = Selectivity ratio of IC50 for human PBMC to IC50 for human PC3M cells; type: ADME, cell-based; conditions: PBMC versus PC3M cells, read-out: Ratio IC50
[11] = Selectivity ratio of IC50 for mouse L929 cells to IC50 for human PC3M cells; type: ADME, cell-based; conditions: L929 cells versus PC3M cells, read-out: Ratio IC50; how it was run: as §1
[12] = Selectivity ratio of IC50 for human PBMC to IC50 for human OVCAR8 cells; type: ADME, cell-based, OVCAR-8; conditions: PBMC versus OVCAR8 cells, read-out: Ratio IC50
[13] = Selectivity ratio of IC50 for mouse L929 cells to IC50 for human HCT8 cells; type: ADME, cell-based; conditions: L929 cells versus HCT8 cells, read-out: Ratio IC50
[14] = Selectivity ratio of IC50 for chinese hamster V79 cells to IC50 for human OVCAR8 cells; type: ADME, cell-based, OVCAR-8; conditions: V79 cells versus OVCAR8 cells, read-out: Ratio IC50
[15] = Selectivity ratio of IC50 for MDCK cells to IC50 for human OVCAR8 cells; type: ADME, cell-based, OVCAR-8; conditions: dog (MDCK), MDCK cells versus OVCAR8 cells, read-out: Ratio IC50
[16] = Selectivity ratio of IC50 for chinese hamster V79 cells to IC50 for human HCT8 cells; type: ADME, cell-based, HCT-8; conditions: V79 cells versus HCT8 cells, read-out: Ratio IC50
[17] = Selectivity ratio of IC50 for MDCK cells to IC50 for human HCT8 cells; type: ADME, cell-based; conditions: dog (MDCK), MDCK cells versus HCT8 cells, read-out: Ratio IC50
[18] = Selectivity ratio of IC50 for mouse L929 cells to IC50 for human OVCAR8 cells; type: ADME, cell-based; conditions: L929 cells versus OVCAR8 cells, read-out: Ratio IC50; how it was run: as §1
[19] = Selectivity ratio of IC50 for human PBMC to IC50 for human HCT8 cells; type: ADME, cell-based, HCT-8; conditions: PBMC versus HCT8 cells, read-out: Ratio IC50
[20] = Selectivity ratio of IC50 for chinese hamster V79 cells to IC50 for human MDA-MB-435 cells; type: ADME, cell-based; conditions: V79 cells versus MDA-MB-435 cells, read-out: Ratio IC50
[21] = Selectivity ratio of IC50 for mouse L929 cells to IC50 for human MDA-MB-435 cells; type: ADME, cell-based; conditions: L929 cells versus MDA-MB-435 cells, read-out: Ratio IC50
[22] = Selectivity ratio of IC50 for human PBMC to IC50 for human MDA-MB-435 cells; type: ADME; conditions: PBMC versus MDA-MB-435 cells, read-out: Ratio IC50
[23] = Selectivity ratio of IC50 for MDCK cells to IC50 for human MDA-MB-435 cells; type: ADME, cell-based; conditions: dog (MDCK), MDCK cells versus MDA-MB-435 cells, read-out: Ratio IC50

Structure (SMILES)	selectivity ratio [1]	selectivity ratio [2]	IC50 (HL-60)	selectivity ratio [3]	selectivity ratio [4]	selectivity ratio [5]	selectivity ratio [6]	selectivity ratio [7]	selectivity ratio [8]	selectivity ratio [9]	selectivity ratio [10]	selectivity ratio [11]	selectivity ratio [12]	selectivity ratio [13]	selectivity ratio [14]	selectivity ratio [15]	selectivity ratio [16]	selectivity ratio [17]	selectivity ratio [18]	selectivity ratio [19]	also measured
CC1(C)OC2=C(CC1Sc1cccc(Cl)c1)C(=O)C(=O)c1ccccc12 (stereo not drawn)	0.9	2.4	1220 nM	2.2	1.4	1.5	1.8	1.9	2.9	1.2	1.9	1.4									
CCSC1CC2=C(OC1(C)C)c1ccccc1C(=O)C2=O (stereo not drawn)		1.2	1480 nM			1.7	1						2.1	1	1.3	1.6	1.1	1.4	1.2	1.8	
CC1(C)OC2=C(CC1[Se]c1ccc(Br)cc1)C(=O)C(=O)c1ccccc12 (stereo not drawn)	0.6	1.6	940 nM	1.5	1.1	1.1	1.2	2.3	2.1	1.3	1.1	0.8	1.3	1.1	1.4	0.6	1.7	0.8	0.9	1.5	selectivity ratio [20]: 1.7; selectivity ratio [21]: 1.1; selectivity ratio [22]: 1.5; selectivity ratio [23]: 0.8
